Laboratory results as given in ChEMBL document CHEMBL4118106 (J Med Chem, 2018).
Where a SMILES comes first, the peptide text is derived from it. Bridges are numbered along the chain shown (N, C = ends). [ ]: non-standard residue; d: D form. R5 = C=CCCC[C@@](C)(N)C(=O)O; S5 = C=CCCC[C@](C)(N)C(=O)O

Test: Inhibition of EGFP-fused MERS-CoV spike protein mediated cell-cell fusion between viral protein expressing human 293T cells and human HuH7 target cells after 4 hrs by inverted fluorescence microscopic analysis
Parameters: species or system Middle East respiratory syndrome-related coronavirus
In short: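 Huh-7 target cells expressing DPP4 were seeded at 5 × 10^4/well and kept at 37 °C for 5 h. Inhibitors were added, then 293T effector cells co-expressing S protein and EGFP (1 × 10^4/well); 293T/EGFP-only cells served as negative control. After 4 h coculture at 37 °C, fused and unfused cells were counted by fluorescence microscopy.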

SMILES | EC50 [µM]
C=CCCC[C@](C)(NC(=O)[C@H](Cc1ccc(O)cc1)NC(=O)[C@@H](NC(=O)[C@H](CC(C)C)NC(=O)[C@](C)(CCCC=C)NC(=O)[C@H](CC(C)C)NC(C)=O)[C@@H](C)O)C(=O)N[C@@H](CCSC)C(=O)N[C@@H](CC(C)C)C(=O)N[C@@H](CO)C(=O)N[C@@H](CC(C)C)C(=O)N[C@@H](CCC(N)=O)C(=O)N[C@@H](CCC(N)=O)C(=O)N[C@H](C(=O)N[C@H](C(=O)N[C@@H](CCCCN)C(=O)N[C@@H](C)C(=O)N[C@@H](CC(C)C)C(=O)N[C@@H](CC(N)=O)C(=O)N[C@@H](CCC(=O)O)C(=O)N[C@@H](CO)C(=O)N[C@@H](Cc1ccc(O)cc1)C(N)=O)C(C)C)C(C)C | 10.9
C=CCCC[C@](C)(NC(=O)[C@H](CCCCN)NC(=O)[C@@H](NC(=O)[C@@H](NC(=O)[C@](C)(CCCC=C)NC(=O)[C@H](CCC(N)=O)NC(=O)[C@H](CC(C)C)NC(=O)[C@H](CO)NC(=O)[C@H](CC(C)C)NC(=O)[C@H](CCSC)NC(=O)[C@H](CCC(=O)O)NC(=O)[C@H](Cc1ccc(O)cc1)NC(=O)[C@@H](NC(=O)[C@H](CC(C)C)NC(=O)[C@H](CC(=O)O)NC(=O)[C@H](CC(C)C)NC(C)=O)[C@@H](C)O)C(C)C)C(C)C)C(=O)N[C@@H](CC(C)C)C(=O)N[C@@H](CC(N)=O)C(=O)N[C@@H](CCC(=O)O)C(=O)N[C@@H](CO)C(=O)N[C@@H](Cc1ccc(O)cc1)C(N)=O (Ac-LDLTYEMLSLQ[S5]VVK[S5]LNESY-NH2) | 20.6
C=CCCC[C@](C)(NC(=O)[C@H](CC(N)=O)NC(=O)[C@H](CC(C)C)NC(=O)[C@H](C)NC(=O)[C@](C)(CCCC=C)NC(=O)[C@@H](NC(=O)[C@@H](NC(=O)[C@H](CCC(N)=O)NC(=O)[C@H](CCC(N)=O)NC(=O)[C@H](CC(C)C)NC(=O)[C@H](CO)NC(=O)[C@H](CC(C)C)NC(=O)[C@H](CCSC)NC(=O)[C@H](CCC(=O)O)NC(=O)[C@H](Cc1ccc(O)cc1)NC(=O)[C@@H](NC(=O)[C@H](CC(C)C)NC(=O)[C@H](CC(=O)O)NC(=O)[C@H](CC(C)C)NC(C)=O)[C@@H](C)O)C(C)C)C(C)C)C(=O)N[C@@H](CO)C(=O)N[C@@H](Cc1ccc(O)cc1)C(N)=O | 10.9
CSCC[C@H](NC(=O)[C@H](CCC(=O)O)NC(=O)[C@H](Cc1ccc(O)cc1)NC(=O)[C@@H](NC(=O)[C@H](CC(C)C)NC(=O)[C@H](CC(=O)O)NC(=O)[C@H](CC(C)C)NC(C)=O)[C@@H](C)O)C(=O)N[C@@H](CC(C)C)C(=O)N[C@@H](CO)C(=O)N[C@@H](CC(C)C)C(=O)N[C@@H](CCC(N)=O)C(=O)N[C@@]1(C)CCC/C=C\CCC[C@@](C)(C(=O)N[C@@H](CC(C)C)C(=O)N[C@@H](CC(N)=O)C(=O)N[C@@H](CCC(=O)O)C(=O)N[C@@H](CO)C(=O)N[C@@H](Cc2ccccc2)C(N)=O)NC(=O)[C@H](CCCCN)NC(=O)[C@H](C(C)C)NC(=O)[C@H](C(C)C)NC1=O (Ac-LDLTYEMLSLQ[S5]VVK[S5]LNESF-NH2; staple (Z) 12-16) | 2.16
CSCC[C@H](NC(=O)[C@]1(C)CCC/C=C\CCC[C@](C)(NC(=O)[C@H](CC(C)C)NC(C)=O)C(=O)N[C@@H](CC(C)C)C(=O)N[C@@H]([C@@H](C)O)C(=O)N[C@@H](Cc2ccc(O)cc2)C(=O)N1)C(=O)N[C@@H](CC(C)C)C(=O)N[C@@H](CO)C(=O)N[C@@H](CC(C)C)C(=O)N[C@@H](CCC(N)=O)C(=O)N[C@@H](CCC(N)=O)C(=O)N[C@H](C(=O)N[C@H](C(=O)N[C@@H](CCCCN)C(=O)N[C@@H](C)C(=O)N[C@@H](CC(C)C)C(=O)N[C@@H](CC(N)=O)C(=O)N[C@@H](CCC(=O)O)C(=O)N[C@@H](CO)C(=O)N[C@@H](Cc1ccc(O)cc1)C(N)=O)C(C)C)C(C)C | 3.9
C=CCCC[C@](C)(NC(=O)[C@H](CC(C)C)NC(=O)[C@H](CCSC)NC(=O)[C@H](CCC(=O)O)NC(=O)[C@](C)(CCCC=C)NC(=O)[C@@H](NC(=O)[C@H](CC(C)C)NC(=O)[C@H](CC(=O)O)NC(=O)[C@H](CC(C)C)NC(C)=O)[C@@H](C)O)C(=O)N[C@@H](CC(C)C)C(=O)N[C@@H](CCC(N)=O)C(=O)N[C@@H](CCC(N)=O)C(=O)N[C@H](C(=O)N[C@H](C(=O)N[C@@H](CCCCN)C(=O)N[C@@H](C)C(=O)N[C@@H](CC(C)C)C(=O)N[C@@H](CC(N)=O)C(=O)N[C@@H](CCC(=O)O)C(=O)N[C@@H](CO)C(=O)N[C@@H](Cc1ccc(O)cc1)C(N)=O)C(C)C)C(C)C | 8.21
CSCC[C@H](NC(=O)[C@H](CCC(=O)O)NC(=O)[C@H](Cc1ccc(O)cc1)NC(=O)[C@@H](NC(=O)[C@H](CC(C)C)NC(=O)[C@H](CC(=O)O)NC(=O)[C@H](CC(C)C)NC(C)=O)[C@@H](C)O)C(=O)N[C@@H](CC(C)C)C(=O)N[C@@H](CO)C(=O)N[C@@H](CC(C)C)C(=O)N[C@@H](CCC(N)=O)C(=O)N[C@]1(C)CCC/C=C\CCC[C@](C)(C(=O)N[C@@H](CC(C)C)C(=O)N[C@@H](CC(N)=O)C(=O)N[C@@H](CCC(=O)O)C(=O)N[C@@H](CO)C(=O)N[C@@H](Cc2ccc(O)cc2)C(N)=O)NC(=O)[C@H](CCCCN)NC(=O)[C@H](C(C)C)NC(=O)[C@H](C(C)C)NC1=O (Ac-LDLTYEMLSLQ[R5]VVK[R5]LNESY-NH2; staple (Z) 12-16) | 16.3
C=CCCC[C@](C)(NC(=O)[C@H](CCC(=O)O)NC(=O)[C@H](CC(N)=O)NC(=O)[C@H](CC(C)C)NC(=O)[C@](C)(CCCC=C)NC(=O)[C@H](CCCCN)NC(=O)[C@@H](NC(=O)[C@@H](NC(=O)[C@H](CCC(N)=O)NC(=O)[C@H](CCC(N)=O)NC(=O)[C@H](CC(C)C)NC(=O)[C@H](CO)NC(=O)[C@H](CC(C)C)NC(=O)[C@H](CCSC)NC(=O)[C@H](CCC(=O)O)NC(=O)[C@H](Cc1ccc(O)cc1)NC(=O)[C@@H](NC(=O)[C@H](CC(C)C)NC(=O)[C@H](CC(=O)O)NC(=O)[C@H](CC(C)C)NC(C)=O)[C@@H](C)O)C(C)C)C(C)C)C(=O)N[C@@H](Cc1ccc(O)cc1)C(N)=O | 3.55
C=CCCC[C@](C)(NC(=O)[C@H](CCSC)NC(=O)[C@H](CCC(=O)O)NC(=O)[C@H](Cc1ccc(O)cc1)NC(=O)[C@@H](NC(=O)[C@H](CC(C)C)NC(=O)[C@H](CC(=O)O)NC(=O)[C@H](CC(C)C)NC(C)=O)[C@@H](C)O)C(=O)N[C@@H](CO)C(=O)N[C@@H](CC(C)C)C(=O)N[C@@H](CCC(N)=O)C(=O)N[C@@](C)(CCCC=C)C(=O)N[C@H](C(=O)N[C@H](C(=O)N[C@@H](CCCCN)C(=O)N[C@@H](C)C(=O)N[C@@H](CC(C)C)C(=O)N[C@@H](CC(N)=O)C(=O)N[C@@H](CCC(=O)O)C(=O)N[C@@H](CO)C(=O)N[C@@H](Cc1ccc(O)cc1)C(N)=O)C(C)C)C(C)C (Ac-LDLTYEM[S5]SLQ[S5]VVKALNESY-NH2) | 4.49
CSCC[C@H](NC(=O)[C@H](CCC(=O)O)NC(=O)[C@H](Cc1ccc(O)cc1)NC(=O)[C@@H](NC(=O)[C@H](CC(C)C)NC(=O)[C@H](CC(=O)O)NC(=O)[C@H](CC(C)C)NC(C)=O)[C@@H](C)O)C(=O)N[C@@H](CC(C)C)C(=O)N[C@@H](CO)C(=O)N[C@@H](CC(C)C)C(=O)N[C@@H](CCC(N)=O)C(=O)N[C@@H](CCC(N)=O)C(=O)N[C@H](C(=O)N[C@H](C(=O)N[C@@H](CCCCN)C(=O)N[C@@H](C)C(=O)N[C@@H](CC(C)C)C(=O)N[C@@H](CC(N)=O)C(=O)N[C@@H](CCC(=O)O)C(=O)N[C@@H](CO)C(=O)N[C@@H](Cc1ccc(O)cc1)C(N)=O)C(C)C)C(C)C | > 50
